Assays:
[1] = molecular target: T1, Cholecystokinin receptor type A (Rattus norvegicus, UniProt P30551); experiment: In vitro inhibition of binding of [3H]pCCK-8 against Cholecystokinin type A receptor of rat pancreatic membranes; format: cell membranes, Membrane
T1 sequence (P30551 whole entry): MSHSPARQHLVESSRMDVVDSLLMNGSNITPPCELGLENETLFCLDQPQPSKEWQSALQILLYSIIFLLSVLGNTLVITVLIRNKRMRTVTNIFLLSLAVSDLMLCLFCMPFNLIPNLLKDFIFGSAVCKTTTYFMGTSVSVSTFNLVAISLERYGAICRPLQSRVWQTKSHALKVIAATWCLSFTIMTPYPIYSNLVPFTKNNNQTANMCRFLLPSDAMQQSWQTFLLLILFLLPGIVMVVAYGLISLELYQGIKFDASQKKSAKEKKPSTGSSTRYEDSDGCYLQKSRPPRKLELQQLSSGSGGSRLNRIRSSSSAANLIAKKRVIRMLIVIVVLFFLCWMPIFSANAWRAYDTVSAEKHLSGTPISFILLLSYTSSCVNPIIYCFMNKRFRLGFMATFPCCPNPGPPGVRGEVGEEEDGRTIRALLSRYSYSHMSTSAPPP
Method in brief: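 Radioligand displacement of [3H]CCK-8S from membranes: rat pancreas for the CCK-A receptor and guinea-pig cerebral cortex for the CCK-B receptor, using slightly modified published methods. Values are means of n experiments.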

[2] = organism: Cavia porcellus; experiment: Selectivity factor between CCK-B and CCK-A receptors
[3] = test system: Rattus norvegicus; experiment: Anxiolytic effect in the rat social interaction test against FG 7142, when administered intraperitoneally; format: functional; details: ip
[4] = molecular target: T1, Cholecystokinin receptor type A; experiment: Inhibition by displacing [3H]CCK-8S against Cholecystokinin type A receptor of rat pancreatic membranes
[5] = organism: Rattus norvegicus; experiment: pKB determined against pentagastrin-induced acid secretion in isolated rat gastric mucosa; format: functional
Method in brief: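 Isolated rat gastric mucosa used as a gastrin-receptor preparation; acid secretion stimulated with pentagastrin and antagonism expressed as pKB.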

[6] = test system: Mus musculus; experiment: Anxiolytic effect in the mouse black / white box model, when administered intravenously; format: functional; details: iv
Method in brief: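 Naive mice were placed in an activity box with a brightly illuminated section, and the time they spent there was recorded. The effect was assessed over a dose series and reported as an ED50.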

[7] = test system: Rattus norvegicus; experiment: Anxiolytic effect in the rat social interaction test, when administered orally (po); format: functional
[8] = test system: Mus musculus; experiment: Anxiolytic effect in the mouse black / white box model, when administered orally (po); format: functional
Method in brief: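 Naive mice placed in an activity box with a brightly illuminated section. The read-out was the time the mice remained in the lit section. Dose-related effects were assessed, and an ED50 value was derived.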

[9] = molecular target: T2, Cholecystokinin receptor type A (Cavia porcellus) (UniProt Q63931)
T2 sequence (whole entry): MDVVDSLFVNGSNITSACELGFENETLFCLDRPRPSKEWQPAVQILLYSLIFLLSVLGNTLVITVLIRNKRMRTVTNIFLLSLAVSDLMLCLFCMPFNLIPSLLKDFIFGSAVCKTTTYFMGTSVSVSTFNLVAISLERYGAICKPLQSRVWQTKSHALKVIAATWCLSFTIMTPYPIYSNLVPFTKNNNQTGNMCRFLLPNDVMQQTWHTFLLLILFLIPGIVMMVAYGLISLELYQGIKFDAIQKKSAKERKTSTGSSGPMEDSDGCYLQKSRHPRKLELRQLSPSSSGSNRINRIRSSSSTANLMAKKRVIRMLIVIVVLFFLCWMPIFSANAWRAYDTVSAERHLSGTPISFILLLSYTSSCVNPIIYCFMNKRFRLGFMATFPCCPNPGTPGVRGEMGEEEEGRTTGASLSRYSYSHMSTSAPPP

[10] = molecular target: T3, Gastrin/cholecystokinin type B receptor (Homo sapiens) (UniProt P32239); details: Cavia porcellus
T3 sequence (whole entry): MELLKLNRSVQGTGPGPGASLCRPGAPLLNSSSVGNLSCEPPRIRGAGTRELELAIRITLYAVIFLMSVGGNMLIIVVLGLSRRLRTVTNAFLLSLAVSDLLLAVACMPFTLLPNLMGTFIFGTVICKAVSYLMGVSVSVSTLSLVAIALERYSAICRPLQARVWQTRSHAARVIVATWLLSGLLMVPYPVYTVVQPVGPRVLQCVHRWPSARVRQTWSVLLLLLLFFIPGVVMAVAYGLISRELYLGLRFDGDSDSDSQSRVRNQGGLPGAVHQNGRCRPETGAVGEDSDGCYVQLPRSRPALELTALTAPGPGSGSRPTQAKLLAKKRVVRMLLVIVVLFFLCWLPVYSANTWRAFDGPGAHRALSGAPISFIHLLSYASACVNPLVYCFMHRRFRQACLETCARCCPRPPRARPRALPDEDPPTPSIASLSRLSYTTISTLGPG

[11] = molecular target: T2, Cholecystokinin receptor type A (Cavia porcellus); details: Gall bladder

O=C(Nc1ccc(O)cc1)NC1C(=O)N(CC23C[C@H]4C[C@@H](C2)C[C@@H](C3)C4)c2ccccc2N(c2ccccc2)C1=O (single isomer, unassigned; (+))
Ki [1]: 20400 nM
Ratio [2]: 30900

O=C(Nc1ccccc1)NC1C(=O)N(CC23C[C@H]4C[C@@H](C2)C[C@@H](C3)C4)c2ccccc2N(c2ccccc2)C1=O (single isomer, unassigned; (+)) [listing 1 of 2 here]
ED50 [3]: 10 µg/kg
Ki [4]: 1480 nM
Ki [1]: 1620 nM
pKB [5]: 7.4
ED50 [6]: 0.03 µg/kg
ED50 [7]: 1.6 µg/kg
ED50 [8]: 0.05 µg/kg

CCOC(=O)CCCOc1ccc(NC(=O)NC2C(=O)N(CC34C[C@H]5C[C@@H](C3)C[C@@H](C4)C5)c3ccccc3N(c3ccccc3)C2=O)cc1 (single isomer, unassigned; (+))
Ki [1]: > 10000 nM
Ratio [2]: > 1900

O=C(Nc1ccccc1)NC1C(=O)N(CC23C[C@H]4C[C@@H](C2)C[C@@H](C3)C4)c2ccccc2N(c2ccccc2)C1=O (single isomer, unassigned; (+)) [listing 2 of 2 here]
pKB [9]: 5.9
pKB [10]: 8.9
pKB [11]: 5.8

Cc1cccc(NC(=O)N[C@@H]2N=C(c3ccccc3)c3ccccc3N(C)C2=O)c1 [L-365260]
Ki [4]: 0.148 nM

— ChEMBL document CHEMBL1133671, “Synthesis and SAR of new 5-phenyl-3-ureido-1,5-benzodiazepines as cholecystokinin-B receptor antagonists” (J Med Chem, 2000)
